Bioassay records as filed in PubChem.
A selection: hits, their analogues and other compounds. The true share with any hit is near 1.7%.
Vif imaging = blocks HIV Vif function | HEK293T cells, Vif self-association by quenched fluorescence, imaging, 24 h | inhibition, % at 7.49 µM | 340,000 compounds, 0.35% hits | AID 602346; in the data active = inhibition above about 50%, passing the limit was not always enough
SR-BI DiI inh = blocks mouse SR-BI lipid uptake from DiI-HDL; Q61009; inhibition, % at 12.5 µM; 320,000 compounds, 0.96% hits; ldlA[mSR-BI] CHO cells, DiI-HDL uptake fluorescence, 3 h; AID 488896;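 active = mean replicate inhibition of at least 70% and a set share of replicates each scoring 70 or more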;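 also: 0% = median of neutral control wells and 100% = median of positive control wells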
Target sequence (Q61009 whole entry, looked up): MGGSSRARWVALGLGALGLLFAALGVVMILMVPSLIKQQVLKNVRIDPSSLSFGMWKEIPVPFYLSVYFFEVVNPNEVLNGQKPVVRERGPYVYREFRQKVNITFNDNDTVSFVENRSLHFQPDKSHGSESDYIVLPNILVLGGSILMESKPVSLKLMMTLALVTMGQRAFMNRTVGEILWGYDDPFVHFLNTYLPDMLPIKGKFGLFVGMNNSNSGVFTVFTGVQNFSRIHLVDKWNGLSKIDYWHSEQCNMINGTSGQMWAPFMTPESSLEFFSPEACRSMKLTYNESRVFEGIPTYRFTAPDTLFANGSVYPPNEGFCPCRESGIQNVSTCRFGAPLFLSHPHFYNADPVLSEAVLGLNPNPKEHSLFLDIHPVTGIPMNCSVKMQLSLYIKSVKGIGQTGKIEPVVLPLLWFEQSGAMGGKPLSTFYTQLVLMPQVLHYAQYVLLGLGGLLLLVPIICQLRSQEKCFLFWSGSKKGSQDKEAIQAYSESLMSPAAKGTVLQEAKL
SR-BI DiI-HDL act = activators of SR-BI mediated HDL lipid uptake | AID 504775 | 320,000 compounds, 0.096% hits | activation, % at 12.5 µM | CHO ldlA[mSR-BI] cells, DiI-HDL uptake fluorescence, 3 h; 100 = double the neutral-control signal;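 active = mean replicate activation of at least 60% and every replicate at or above 60%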;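 also: 0% = median plate neutral-control signal and 100% = twice that signal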
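Material: SR-BI-overexpressing, LDLR-lacking CHO cells; schedule: compound exposure 3 h, 37 °C; reagent: DiI-labelled HDL at 10 µg/mL final; technique: bottom-read fluorescence, 550/595 nm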
Statin myotox sup = suppression of simvastatin myotoxicity | C2C12 myotubes + simvastatin, ATP luminescence, 48 h; scaled: DMSO 0, geranylgeraniol control 100 | 330,000 compounds, 0.78% hits | rescue of ATP level, % at 7.49 µM;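 active = mean ATP rescue above about 67%, or every replicate alone reaching that limit, limit read from the data, passing the limit was not always enough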;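 also: myotubes were challenged with 10 µM simvastatin during compound exposure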
Active calls of the source: *; . = no result given.

SMILES | Vif imaging | SR-BI DiI inh | SR-BI DiI-HDL act | Statin myotox sup
CCOc1ccc(NC(=O)Cn2nnc(C(=O)NCCc3ccc(OC)c(OC)c3)c2N)cc1 | 0 | 74* | -74 | .
CN(Cc1nc2ccccc2n1C)S(=O)(=O)c1ccc(Cl)cc1 | 50* | -11 | 11 | -6
COc1cc(/C=N/NC(=O)c2cc(-c3ccccc3)nc3ccccc23)ccc1O | -1 | 69 | -69 | -5
CCOC(=O)C1=C(O)/C(=C/c2cn(CC(=O)NCC3CCCO3)c3ccccc23)SC1=Nc1ccc(C)cc1 (configuration not stated) | 94* | 34 | -34 | .
O=C(N/N=C/c1sc(=O)n(-c2ccccc2)c1Cl)c1ccccc1 | -15 | 85* | -85 | .
O=C(NNC1=C(C(=O)C(F)(F)F)CCC1)c1ccc(Cl)cc1 | 10 | 93* | -93 | .
CCOC(=O)C1CCN(C(=O)Cn2cnc3sc(C)c(S(=O)(=O)N4CCCCC4)c3c2=O)CC1 | 5 | 15 | -15 | 16
COc1c(Cl)cc(Cl)cc1C(=O)n1nc(C)cc1C | 6 | 49 | -49 | 98*
COc1ccc(-c2oc(NC(C)=O)c(C#N)c2-c2ccc(OC)cc2)cc1 | -1 | 40 | -40 | .
O=C1c2ccccc2NC(c2ccco2)N1/N=C/c1ccco1 (configuration not stated) | 12 | -13 | 13 | 1
COCc1cc(N2CCN(c3ccccc3F)CC2)nc(-c2ccccc2)n1 | -5 | 80* | -80 | 6
O=C(Cc1cn2ccsc2n1)NCc1ccccc1 | -1 | -6 | 6 | 10
C=CCOc1cccc(C2C(C(=O)c3ccc(C)o3)=C(O)C(=O)N2Cc2ccncc2)c1 (configuration not stated) | 34 | -2 | 2 | 110*
COc1ccc(S(=O)(=O)Nc2cccc3c2O[C@@H](CN(C)CC2CC2)[C@@H](C)CN([C@H](C)CO)C3=O)cc1 | . | . | . | -7
COc1cc(C(=O)Oc2ccc(/C=N/NC(=O)c3ccncc3)cc2)cc(OC)c1OC | . | 73* | -73 | .
C=CCCC(=O)Nc1ccc(Br)cn1 | -2 | 89* | -89 | .
O=C(CN1CCOCC1)N[C@@H]1CC[C@H](CCNC(=O)Nc2cc(F)ccc2F)O[C@@H]1CO | . | . | . | 9
C[C@H](CO)N1C[C@H](C)[C@H](CN(C)Cc2ccc(Oc3ccccc3)cc2)Oc2c(NS(=O)(=O)c3ccc(Cl)cc3)cccc2C1=O | . | . | . | 80*
CCOC(=O)CS(=O)(=O)c1nc(-c2ccccc2)cc(C(F)(F)F)n1 | 1 | 98* | -98 | .
C=CCN(c1ccccc1OC)S(=O)(=O)c1ccc(Cl)c(C(=O)Nc2ccc(N3CCOCC3)cc2)c1 | -9 | 96* | -96 | .
O=C(N/N=C/c1ccc(O)cc1O)C(=O)N/N=C/c1ccc(O)cc1O | 62* | -42 | 42 | 12
COc1ccc(/C=C/C(=O)Nc2ccc(N3CCOCC3)cc2)cc1 | -2 | 22 | -22 | .
O=C(CN1CCCC1)NCC12CC3CC(CC(C3)C1)C2 | -1 | -8 | 8 | -10
COc1ccc(C2=NOC(C(=O)NCc3ccc(F)cc3)C2)cc1OC (configuration not stated) | 12 | 5 | -5 | .
COc1ccc(-c2c(-c3cc(OC)cc(OC)c3)n(C)c3ccc(-c4ccc5cc[nH]c5c4)cc23)cc1 | -5 | 85* | -85 | 12
SMILES | Vif imaging | SR-BI DiI inh | SR-BI DiI-HDL act | Statin myotox sup
O=C(C[C@@H]1CC[C@H]2[C@@H](COC[C@H](O)CN2C(=O)Cc2ccccc2)O1)NC1Cc2ccccc2C1 | . | . | . | 6
Cc1cccc2cc(COC(=O)c3ccco3)c(=O)[nH]c12 | 64* | -24 | 24 | 4
S=C(NNc1ccnc2cc(Cl)ccc12)Nc1ccccc1Cl | -6 | 89* | -89 | .
Cc1cnc(C(=O)OCC(=O)c2cc(C)n(CCc3ccc(F)cc3)c2C)cn1 | -1 | . | . | 3
CCN1/C(=C/c2ccc3ccccc3[n+]2CCCS(=O)(=O)[O-])C=Cc2cc(C)ccc21 | 2 | 4 | -4 | 0
C[C@H]1CCCCO[C@H](CN(C)C)[C@@H](C)CN([C@@H](C)CO)C(=O)c2cc(NS(=O)(=O)c3ccccc3)ccc2O1 | . | . | . | 2
C[C@H]1CN([C@@H](C)CO)C(=O)c2cc(NC(=O)Nc3ccc4c(c3)OCO4)ccc2O[C@H]1CN(C)Cc1ccc(C(=O)O)cc1 | . | . | . | -10
COCCNC(=O)C[C@@H]1CC[C@@H]2[C@H](COc3ccc(NC(=O)C4CCOCC4)cc3C(=O)N2C)O1 | . | . | . | -29
CCOc1ccc(NC(=O)NNC(=O)c2cc3ccccc3cc2O)cc1 | 6 | 81* | -81 | 3
COc1ccc(CN(C)C[C@@H]2Oc3ccc(N(C)C)cc3CC(=O)N([C@H](C)CO)C[C@H]2C)cc1 | . | . | . | 23
CO[C@@H]1CN(C)C(=O)c2ccc(NC(=O)Nc3ccccc3Cl)cc2OC[C@@H](C)N(C)C[C@H]1C | . | . | . | 15
C(=N\Nc1nc2ccccc2s1)/c1cccs1 | -5 | 0 | 0 | 47
C[C@H]1CN([C@@H](C)CO)C(=O)Cc2cc(NC(=O)C3CCCCC3)ccc2O[C@@H]1CN(C)Cc1ccc(-c2ccccc2)cc1 | . | . | . | 23
CC1CCC(C(C)C)C(OC(=O)C2=C3c4ccccc4S(=O)(=O)N3CC2)C1 (configuration not stated) | 3 | 71* | -71 | -5
CN1CCN(C(=O)/C=C/c2ccc(Cl)cc2)CC1 | -6 | 4 | -4 | 110*
CC(C)(C)C(=O)Nc1ccc(C(=O)N/N=C/c2ccccc2OC(=O)c2ccccc2)cc1 | -1 | 122* | -122 | .
COc1cc(/C(C#N)=C/c2ccccc2)c([N+](=O)[O-])cc1OC | 11 | 37 | -37 | 84*
Cc1nnc(SC(C)C(=O)Nc2sc3c(c2C#N)CCCC3)[nH]c1=O (configuration not stated) | 53* | . | . | 32
COc1cccc(-c2ccc3c(c2)[C@H]2[C@H](CCN2S(=O)(=O)c2ccccc2OC)[C@@H](CO)N3C)c1 | . | . | . | -1
CC(C)(C)OC(=O)N1Cc2cc3ccccc3nc2C1 | -5 | . | . | .
CC(C)NC(=O)Nc1ccc2c(c1)CC(=O)N([C@H](C)CO)C[C@@H](C)[C@@H](CN(C)S(=O)(=O)c1ccccc1)O2 | . | . | . | -24
Cc1ccc(S(=O)(=O)N(C)C[C@@H]2OCc3ccccc3-c3ccccc3C(=O)N([C@H](C)CO)C[C@@H]2C)cc1 | . | . | . | 0
CC(=O)Nc1cccc(NC(=O)/C=C/c2ccc(S(=O)(=O)N3CCOCC3)cc2)c1 | 5 | 57 | -57 | -4
COc1ccc(-n2nnnc2SCC(=O)NCCc2ccccc2)cc1OC | 1 | 6 | -6 | .
O=C(N/N=C/c1ccccc1O)C(=O)Nc1ccccn1 | -3 | 88* | -88 | .
Oc1ccccc1C=NNC(=S)NN=Cc1ccccc1O | 16 | 133* | -133 | -1
Cn1c(CNC(=O)c2ccco2)nnc1SCC(=O)N1c2ccccc2Sc2ccccc21 | 2 | -12 | 12 | 93*
C[C@H]1CN([C@@H](C)CO)C(=O)c2cccc(NC(=O)C3CCOCC3)c2O[C@@H]1CN(C)Cc1ccc(-c2ccccc2)cc1 | . | . | . | 13
